# Screens (PubChem BioAssay)
# A selection: hits, their analogues and other compounds. The true share with any hit is near 5.4%.
# Cav3 T inh: human Cav3.2 channel inhibition, primary screen; O95180; Cav3.2-expressing cells, Fluo-4 calcium fluorescence FDSS; hits give low values; B-score at 10 µM; actives 4% (n = 100,000); AID 449739;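 active means single-dose well whose peak fluorescence ratio is a statistical outlier from its plate by either plate-standardised score or position-corrected B-score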
# hDAT+cocaine: human DAT dopamine uptake with cocaine, either direction | Q01959 | LLC-PK1 hDAT cells, [14C]-dopamine uptake with cocaine IC80; actives deviate in either direction | B-score at 10 µM | actives 1.3% (n = 110,000);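 active means Z score or B-score, a plate-position-corrected score, falls beyond the plate's 99.7% confidence bounds, in either direction; inactive means both scores lie inside the 99.7% bounds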;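 further: scored against the spread of the other compound wells on the same plate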
# Target sequence (Q01959 whole entry, looked up): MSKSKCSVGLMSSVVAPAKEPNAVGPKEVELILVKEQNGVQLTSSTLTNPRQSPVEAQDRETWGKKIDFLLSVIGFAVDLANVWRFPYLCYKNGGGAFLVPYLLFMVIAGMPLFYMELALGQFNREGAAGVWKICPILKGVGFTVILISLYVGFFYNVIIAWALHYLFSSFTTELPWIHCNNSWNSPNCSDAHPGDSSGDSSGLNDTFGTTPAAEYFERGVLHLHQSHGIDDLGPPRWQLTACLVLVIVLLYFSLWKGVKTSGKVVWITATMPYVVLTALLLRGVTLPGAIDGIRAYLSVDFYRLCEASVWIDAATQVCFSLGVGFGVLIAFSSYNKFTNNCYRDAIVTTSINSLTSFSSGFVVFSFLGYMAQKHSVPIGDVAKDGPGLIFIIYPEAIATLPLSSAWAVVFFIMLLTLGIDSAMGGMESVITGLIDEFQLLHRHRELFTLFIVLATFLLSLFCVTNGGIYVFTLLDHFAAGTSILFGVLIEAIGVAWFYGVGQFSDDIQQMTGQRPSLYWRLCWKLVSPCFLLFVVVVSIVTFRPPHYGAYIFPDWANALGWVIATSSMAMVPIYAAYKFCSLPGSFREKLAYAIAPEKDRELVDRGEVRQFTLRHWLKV
# Rev-RRE block: disrupts HIV-1 Rev binding to RRE RNA; inhibition, % at 8 µM; actives 0.79% (n = 97,000); Rev peptide-RRE RNA binding, FRET;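 active means inhibition above the screen-wide mean plus 3 SD, cut at about 35% in these data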;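 further: 0% = median DMSO wells and 100% = median Neomycin B control wells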
#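 Test system: Cy5-tagged RRE RNA duplex with fluorescein-tagged Rev peptide | Read-out: % inhibition of FRET ratio versus controls | Probe or stimulus: Labelled Rev peptide | Incubation: 5 min RNA-compound premix plus 15 min binding step, 25 °C | Technique: FRET fluorescence readout | Benchmarks: DMSO low control, neomycin B high control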
# EphB4 antag: EphB4-ephrin-B2 interaction antagonism; inhibition, % at 7 µM; EphB4 LBD / TNYL-RAW-Alexa532 peptide, fluorescence polarization; actives 0.15% (n = 97,000); P54760;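 active means inhibition above the screen-wide mean inhibition plus 3 SD, cut at about 15% in these data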;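 further: 0% = DMSO wells and 100% = excess unlabeled TNYL-RAW peptide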
# Active calls of the source: *; / = not tested or not shown; [ ] = another dose, or the depositor's remark.
SMILES,Cav3 T inh,hDAT+cocaine,Rev-RRE block,EphB4 antag
CCC(COC(=O)Nc1cccc(C)c1)NC(=O)OCC(C)C (stereo unspecified),-4.7*,-0.25,5,4
CCCCCCn1c(=O)c(-c2ccccc2)c(O)c2ccccc21,-7.1*,2,-5,3
O=C(CN1CCN(c2ccc(F)cc2)CC1)Nc1nnc(-c2ccccc2)s1,0.16,0.85,/,/
Cc1ccc(S(=O)(=O)n2nc(-c3ccc(Cl)cc3)nc2NCc2ccco2)cc1,-6.6*,1.2,10,-1
O=C(c1ccco1)N1CCN(C/C=C/c2ccccc2)CC1,-0.47,-0.022,2,7
Cc1nc(N2CCN(Cc3nc4ccccc4[nH]3)CC2)c2oc3ccccc3c2n1,0.77,2.5*,2,-11
CCOC(=O)N1CCC(NC(=O)c2cc(C(=O)Nc3ccc(OC)c(OC)c3)ccc2CO)CC1,0.39,-1.5,6,4
O=C(C1=C(O)C(=O)N(c2ncccn2)C1c1ccc(Cl)cc1)c1ccco1 (stereo unspecified),0.27,0.051,32,4
COc1cccc(C2C(C(=O)OCc3ccccc3)=C(C)Nc3ncnn32)c1OC (stereo unspecified),-0.77,-0.083,7,-6
N#Cc1nc(COc2ccccc2)oc1N1CCCCCC1,-4*,0.0064,9,-4
Cc1ccc(N2C(=O)CC(n3nc(C)cc3C)C2=O)cc1 (stereo unspecified),0.11,0.071,1,3
Cc1c(NC(=O)c2ccc(N3CCCC3)c([N+](=O)[O-])c2)cccc1-c1nc2ccccc2s1,-4.6*,0.47,4,-1
CCN1/C(=C/c2ccc3cccc(C)c3[n+]2CC)Sc2ccccc21,-3.9*,-1.4,28,0
CN1c2ccsc2C(O)=C(C(=S)Nc2ccc(F)c(Cl)c2)S1(=O)=O,-4,-1.6,-5,-4
Cc1cccc(N2C(=O)CSC2c2cccnc2)c1 (stereo unspecified),-0.15,0.21,12,4
O=C(NCCSCc1ccccc1)c1ccc(C2SCC(=O)N2Cc2ccccc2)cc1 (stereo unspecified),-1.7,1.7,6,-4
O=C(NCC(=O)N(Cc1cccs1)C(C(=O)NC1CCCCC1)c1ccco1)c1ccco1 (stereo unspecified),0.49,1.2,11,0
CCN(CC)S(=O)(=O)c1ccc2c(c1)nc(SCC(=O)NC1CC1)n2-c1ccccc1OC,-3.4,-0.14,5,3
CCCCN(C)c1nc(-c2ccco2)c2c(c1C#N)CC(C)(C)OC2,-3.8*,-0.35,14,1
COc1ccc(-n2c(Cc3cc(=O)[nH]c(=O)[nH]3)nnc2SCC(=O)Nc2ccccc2)cc1,/,/,5,1
O=S(=O)(N/N=C\C=C\c1ccccc1)c1ccc(Cl)cc1,-2.2,0.82,-1,3
O=C(NC(Cc1ccccc1)c1ccc2c(c1)OCCCO2)c1ccccc1F (stereo unspecified),-2.8,2.6*,9,3
COc1ccc(-c2nc3c(c(=O)[nH]c(=O)n3Cc3ccccc3)n2Cc2ccccc2)cc1,-6.4*,-0.029,8,3
O=C(Cc1cccs1)N(Cc1cccs1)C1(C(=O)NC2CCCCC2)CCCCC1,-5.5*,-0.98,3,1
COc1ccc(NC(=O)CSc2nnc(Cc3cccn3C)n2-c2ccc(F)cc2)cc1,-2.9,0.015,-7,-4
SMILES,Cav3 T inh,hDAT+cocaine,Rev-RRE block,EphB4 antag
CS(=O)(=O)N(CC(=O)N1CCN(c2ccccc2)CC1)c1ccc(Cl)c(C(F)(F)F)c1,-5.3*,0.72,12,-4
COc1cccc(NC(=O)C2CCN(Cc3cnn(-c4ccccc4)c3-n3cccc3)CC2)c1,-10*,0.62,12,9
CCOC(=O)C1CCCN(C(=O)c2ccc(C)cc2O)C1 (stereo unspecified),-0.25,-0.55,1,-2
O=C(Oc1cccc(Nc2ncnc3ccccc23)c1)c1ccccc1Cl,-5.4*,0.92,9,-8
CC(C)(C)OC(=O)N1CCC2(CC1)Oc1ccc(F)cc1C(=O)C21CC(c2ccc(Cl)cc2)=NO1 (stereo unspecified),-0.33,-0.11,/,/
CN1CCN(c2ccc([N+](=O)[O-])cc2NC(=O)c2ccccc2)CC1,0.15,-0.55,5,-4
Fc1ccc(-n2c(Cc3ccccc3)nnc2SCc2nc(-c3cccs3)no2)cc1,-3.1,2.2,4,-4
CC12CCC(C(=O)N3CCN(Cc4ccccc4)CC3)(OC1=O)C2(C)C (stereo unspecified),2,0.17,-3,3
CC1CCC(C(=O)NC(C(=O)N2CCC(N3CCCCC3)CC2)C(C)C)CC1 (stereo unspecified),0.66,-2.7*,-2,1
CN(NS(=O)(=O)c1ccccc1)c1nc2ccccc2nc1C(F)(F)F,-4.2*,-1,10,1
CC(C)(C)c1ccc(S(=O)(=O)N2CCC(c3nc4ccc(Cl)cc4[nH]3)CC2)cc1,-4.6*,0.91,9,-4
O=c1[nH]c(NCCCO)nc2c1C1(CCCC1)Cc1ccccc1-2,-4.1*,-0.098,/,/
O=C(NCc1ccco1)C1CCN(C(=O)c2cc3sccc3n2Cc2ccc(F)cc2)CC1,-1.7,0.76,5,-5
Cc1c(C(=O)O)c(-c2ccccc2)nn1-c1ccccc1,-4.3*,-0.11,2,-8
N=c1c2c(-c3ccccc3)c(-c3ccccc3)n(Cc3ccco3)c2ncn1Cc1ccco1,-9.3*,0.27,/,/
COc1ccc(Cl)cc1NS(=O)(=O)c1ccc(OC)c(OC)c1,-1,0.19,1,5
Cc1ccc2cc(CN(Cc3ccco3)C(=O)NC3CCCCC3)c(=O)[nH]c2c1C,-4.4*,0.84,4,6
COc1ccc(/C=C2\C(=O)N(Cc3ccc(F)cc3)CC(=O)N2Cc2ccccc2)cc1,-2.4,0.044,13,3
COc1ccc(S(=O)(=O)N2CCN(C3CCN(Cc4ccccc4)CC3)CC2)cc1,-0.017,-1.8*,5,-5
O=C(NCc1ccc(Cl)cc1)C(=O)NCC1OCCN1S(=O)(=O)c1ccc2c(c1)OCCO2 (stereo unspecified),-5.1*,-0.059,/,/
C/C(CC(=O)Nc1ccccn1)=N\NC(=O)C(=O)Nc1ccccc1C,-0.07,3.2*,6,-1
COCc1nnc(NC(=O)CSc2ccc(C)cc2)s1,0.49,-1.1,7,3
COc1ccc(C(=O)OCC(=O)NCc2ccco2)cc1S(=O)(=O)N1CCN(c2cccc(Cl)c2)CC1,-7.4*,-1.1,5,4
Cc1cc(NC(=O)CSc2nnc(-c3ccoc3C)o2)no1,-0.18,2.6*,-2,-14
C=CC[n+]1c(-c2ccc(OCC)cc2)csc1NNC(=O)Nc1ccccc1,-2,0.015,3,2
SMILES,Cav3 T inh,hDAT+cocaine,Rev-RRE block,EphB4 antag
Cc1cc(NC(=O)CCC(=O)N(Cc2ccco2)C(C(=O)NC2CCCC2)c2ccccc2C)no1 (stereo unspecified),-7.4*,0.029,-2,1
COc1cccc(C(=O)N(Cc2ccc(N(C)C)cc2)C2CCS(=O)(=O)C2)c1 (stereo unspecified),0.78,2.6*,-2,-7
COc1ccc(S(=O)(=O)N/N=C(/C)c2cccc(NC(=O)c3ccccc3Cl)c2)cc1,/,/,5,0
Cc1ccc(NC(=O)CN(c2cc(C)cc(C)c2)S(=O)(=O)c2c(C)noc2C)nc1,-4.5*,0.16,10,-3
Cc1cc2ncn(C(=O)N3CCC(C)CC3)c2cc1C,-6.5*,-0.011,6,-1
COc1ccc(CCNC(=O)COc2ccc(S(=O)(=O)N3CCOCC3)cc2)cc1OC,-4.3*,0.39,4,-4
